# Laboratory results taken from ChEMBL document CHEMBL1138784, “Rational design, synthesis, and biological evaluation of bis(pyrimido[5,6,1-de]acridines) and bis(pyrazolo[3,4,5-kl]acridine-5-carboxamides) as new anticancer agents” (J Med Chem, 2004).
# How the values were obtained:
# [1] = Cytotoxicity against doxorubicin resistant LoVo cell line was determined against 1 hour; assay type: cell-based; details: Homo sapiens
# Method in brief: (§1)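 MTT assay on doxorubicin-sensitive LoVo and resistant LoVo/Dx cells, 24 h preincubation, then 1 h or 144 h drug exposure at 37 °C, 5% CO2. IC50 in nM. Resistance index is IC50 on LoVo/Dx divided by IC50 on LoVo.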
# [2] = Cytotoxicity against human PC3 cancer cell line was determined after 1 hr; assay type: cell-based; details: Cancer cell lines
# Method in brief: (§2)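 MTT colorimetric assay. Cells seeded by growth characteristics and preincubated 24 h, then exposed to drug for 1 h or 144 h at 37 °C, 5% CO2. H460M, MKN45 and PC-3 were grown in RPMI 1640 with 10% FCS. HCT116 was grown in D-MEM with 10% FBS and 2 mM glutamine.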
# [3] = test system: OVCAR-4; assay: Percent growth of ovarian OVCAR-4 cell line was determined at 10e-8 M concentration after 48 hr of exposing; assay type: functional, Homo sapiens
# Method in brief: (§3)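 NCI sulforhodamine B screen. Cells seeded by growth rate, 24 h drug-free, then 48 h exposure to 10^-8, 10^-6 or 10^-5 M. Protein-stain optical density expressed as percent growth relative to untreated control (100%); negative values indicate cell kill.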
# [4] = test system: NCI-H460; assay: Percent growth of lung NCI-H460 cell line was determined at 10e-5 M concentration after 48 hr of exposing; assay type: functional, Homo sapiens; method in brief: as §3
# [5] = test system: MKN-45; assay: Cytotoxicity against human MKN45 cancer cell line was determined after 144 hr; assay type: functional, cell-based; details: MKN-45, 144 h; method in brief: as §2
# [6] = Percent growth of melanoma LOX IMV1 cell line was determined at 10e-5 M concentration after 48 hr of exposing; assay type: functional, Homo sapiens; method in brief: as §3
# [7] = test system: NCI-H460; assay: Percent growth of lung NCI-H460 cell line was determined at 10e-6 M concentration after 48 hr of exposing; assay type: functional, Homo sapiens; method in brief: as §3
# [8] = test system: DU-145; assay: Percent growth of prostate DU-145 cell line was determined at 10e-8 M concentration after 48 h of exposing; assay type: functional, Homo sapiens
# [9] = test system: PC-3; assay: Cytotoxicity against human PC3 cancer cell line was determined after 144 hr; assay type: functional, cell-based; details: PC-3, 144 h; method in brief: as §2
# [10] = test system: OVCAR-4; assay: Percent growth of ovarian OVCAR-4 cell line was determined at 10e-6 M concentration after 48 hr of exposing; assay type: functional, Homo sapiens; method in brief: as §3
# [11] = Cytotoxicity against human LoVo cancer cell line was determined after 1 hr; assay type: cell-based; method in brief: as §1
# [12] = test system: Nucleic Acid; assay: Binding site preference is determined as the ratio of Poly (dA-dT)2 to Poly (dG-dC)2; assay type: nucleic-acid assay
# Method in brief: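 Ethidium displacement fluorometry at pH 7.0 (10 mM Na2HPO4, 10 mM NaH2PO4, 1 mM EDTA) with 1.26 μM ethidium bromide and 1 μM [poly(dA-dT)]2 or [poly(dG-dC)]2, 20 °C. Ex 546 nm, em 595 nm, drug added serially from a DMSO stock. Preference taken from the [AT]/[GC] ratio of C50 values, counted significant only below 0.7 or above 1.3.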
# [13] = Cytotoxicity against human MKN45 cancer cell line was determined after 1 hr; assay type: cell-based; details: Cancer cell lines; method in brief: as §2
# [14] = test system: SNB-19; assay: Percent growth of CNS SNB-19 cell line was determined at 10e-8 M concentration after 48 hr of exposing; assay type: functional, Homo sapiens; method in brief: as §3
# [15] = test system: MOLT-4; assay: Percent growth of leukemia MOLT-4 cell line was determined at 10e-8 M concentration after 48 hr of exposing; assay type: functional, Homo sapiens; method in brief: as §3
# [16] = test system: 786-0; assay: Percent growth of renal 786-O cell line was determined at 10e-6 M concentration after 48 h of exposing; assay type: functional, Homo sapiens; method in brief: as §3
# [17] = test system: DU-145; assay: Percent growth of prostate DU-145 cell line was determined at 10e-5 M concentration after 48 hr of exposing; assay type: functional, Homo sapiens
# [18] = test system: MCF7; assay: Percent growth of breast MCF-7 cell line was determined at 10e-5 M concentration after 48 hr of exposing; assay type: functional, Homo sapiens
# [19] = test system: MOLT-4; assay: Percent growth of leukemia MOLT-4 cell line was determined at 10e-5 M concentration after 48 hr of exposing; assay type: functional, Homo sapiens; method in brief: as §3
# [20] = test system: MCF7; assay: Percent growth of breast MCF-7 cell line was determined at 10e-6 M concentration after 48 h of exposing; assay type: functional, Homo sapiens
# [21] = test system: OVCAR-4; assay: Percent growth of ovarian OVCAR-4 cell line was determined at 10e-5 M concentration after 48 hr of exposing; assay type: functional, Homo sapiens; method in brief: as §3
# [22] = Percent growth of melanoma LOX IMV1 cell line was determined at 10e-8 M concentration after 48 hr of exposing; assay type: functional, Homo sapiens; method in brief: as §3
# [23] = test system: SW-620; assay: Percent growth of colon SW-620 cell line was determined at 10e-8 M concentration after 48 hr of exposing; assay type: functional, Homo sapiens; method in brief: as §3
# [24] = test system: HT-29; assay: Cytotoxicity is determined as the concentration required to inhibit the growth of human colon adenocarcinoma (HT-29) cell line; assay type: functional, cell-based
# [25] = test system: NCI-H460; assay: Percent growth of lung NCI-H460 cell line was determined at 10e-8 M concentration after 48 hr of exposing; assay type: functional, Homo sapiens; method in brief: as §3
# [26] = test system: HCT-116; assay: Cytotoxicity against human HCT116 cancer cell line was determined after 144 hr; assay type: functional, cell-based; details: HCT-116, 144 h; method in brief: as §2
# [27] = Cytotoxicity against human H460M cancer cell line was determined after 144 hr; assay type: functional, cell-based; details: Cancer cell lines; method in brief: as §2
# [28] = test system: LoVo; assay: Cytotoxicity against doxorubicin resistant LoVo cell line was determined against 144 hrs; assay type: functional, cell-based; details: Homo sapiens; method in brief: as §1
# [29] = test system: MOLT-4; assay: Percent growth of leukemia MOLT-4 cell line was determined at 10e-6 M concentration after 48 h of exposing; assay type: functional, Homo sapiens; method in brief: as §3
# [30] = test system: SNB-19; assay: Percent growth of CNS SNB-19 cell line was determined at 10e-6 M concentration after 48 hr of exposing; assay type: functional, Homo sapiens; method in brief: as §3
# [31] = test system: 786-0; assay: Percent growth of renal 786-O cell line was determined at 10e-8 M concentration after 48 h of exposing; assay type: functional, Homo sapiens; method in brief: as §3
# [32] = Percent growth of melanoma LOX IMV1 cell line was determined at 10e-6 M concentration after 48 hr of exposing; assay type: functional, Homo sapiens; method in brief: as §3
# [33] = test system: LoVo; assay: Cytotoxicity against human LoVo cancer cell line was determined after 144 hr; assay type: functional, cell-based; method in brief: as §1
# [34] = test system: SW-620; assay: Percent growth of colon SW-620 cell line was determined at 10e-6 M concentration after 48 hr of exposing; assay type: functional, Homo sapiens; method in brief: as §3
# [35] = test system: SNB-19; assay: Percent growth of CNS SNB-19 cell line was determined at 10e-5 M concentration after 48 hr of exposing; assay type: functional, Homo sapiens; method in brief: as §3
# [36] = test system: LoVo; assay: Ratio of IC50 against sensitive LoVo cell line and that of doxorubicin resistance LoVo cell line was determined after 1 hr exposure; assay type: functional, Homo sapiens
# [37] = test system: DU-145; assay: Percent growth of prostate DU-145 cell line was determined at 10e-6 M concentration after 48 hr of exposing; assay type: functional, Homo sapiens
# [38] = test system: MCF7; assay: Percent growth of breast MCF-7 cell line was determined at 10e-8 M concentration after 48 hr of exposing; assay type: functional, Homo sapiens
# [39] = Cytotoxicity against human HCT116 cancer cell line was determined after 1 hr; assay type: cell-based; details: HCT-116, 1 h; method in brief: as §2
# [40] = test system: SW-620; assay: Percent growth of colon SW-620 cell line was determined at 10e-5 M concentration after 48 hr of exposing; assay type: functional, Homo sapiens; method in brief: as §3
# [41] = Cytotoxicity against human H460M cancer cell line was determined after 1 hr; assay type: cell-based; details: Cancer cell lines; method in brief: as §2
# [42] = test system: 786-0; assay: Percent growth of renal 786-O cell line was determined at 10e-5 M concentration after 48 hr of exposing; assay type: functional, Homo sapiens; method in brief: as §3
compound,measurement,setting,value
COc1ccc2c(c1)-c1nn(CCN(C)C)c3ccc(C(=O)NCCCN(C)CCCNC(=O)c4ccc5c6c(c7cc(OC)ccc7nc46)NN5CCN(C)C)c(c13)N2,IC50,[1],3100 nM
same,IC50,[2],> 100 nM
same,Growth,[3],71%
same,Growth,[4],-58%
same,IC50,[5],13 nM
same,Growth,[6],-80%
same,Growth,[7],3%
same,Growth,[8],70%
same,IC50,[9],39 nM
same,Growth,[10],-5%
same,IC50,[11],53 nM
same,Binding site preference,[12],5.5
same,IC50,[13],51 nM
same,Growth,[14],47%
same,Growth,[15],19%
same,Growth,[16],11%
same,Growth,[17],-21%
same,Growth,[18],-18%
same,Growth,[19],-28%
same,Growth,[20],7%
same,Growth,[21],-54%
same,Growth,[22],46%
same,Growth,[23],44%
same,IC50,[24],3 nM
same,Growth,[25],23%
same,IC50,[26],43 nM
same,IC50,[27],4.3 nM
same,IC50,[28],290 nM
same,Growth,[29],-28%
same,Growth,[30],0%
same,Growth,[31],53%
same,Growth,[32],3%
same,IC50,[33],5.1 nM
same,Growth,[34],3%
same,Growth,[35],-37%
same,Resistance index,[36],58
same,Growth,[37],-8%
same,Growth,[38],66%
same,IC50,[39],120 nM
same,Growth,[40],-39%
same,IC50,[41],26 nM
same,Growth,[42],-33%
CN(C)CCn1c(=O)c2ccc(NCCCN(C)CCCNc3ccc4c(=O)n(CCN(C)C)c(=O)n5c6ccc([N+](=O)[O-])cc6c(=O)c3c45)c3c(=O)c4cc([N+](=O)[O-])ccc4n(c1=O)c23,IC50,[1],380 nM
same,IC50,[2],11 nM
same,Growth,[3],31%
same,Growth,[4],-60%
same,IC50,[5],0.29 nM
same,Growth,[6],-69%
same,Growth,[7],-36%
same,Growth,[8],35%
same,IC50,[9],4.5 nM
same,Growth,[10],-54%
same,IC50,[11],42 nM
same,Binding site preference,[12],2.4
same,IC50,[13],1.3 nM
same,Growth,[14],37%
same,Growth,[15],-2%
same,Growth,[16],-4%
same,Growth,[17],-83%
same,Growth,[18],-55%
same,Growth,[19],-50%
same,Growth,[20],-2%
same,Growth,[21],-65%
same,Growth,[22],16%
same,Growth,[23],42%
same,IC50,[24],< 0.1 nM
same,Growth,[25],10%
same,IC50,[26],1.1 nM
same,IC50,[27],0.19 nM
same,IC50,[28],67 nM
same,Growth,[29],-31%
same,Growth,[30],-25%
same,Growth,[31],33%
same,Growth,[32],-56%
same,IC50,[33],7.6 nM
same,Growth,[34],5%
same,Growth,[35],-66%
same,Resistance index,[36],9
same,Growth,[37],-13%
same,Growth,[38],21%
same,IC50,[39],2.9 nM
same,Growth,[40],-16%
same,IC50,[41],0.93 nM
same,Growth,[42],-63%
CN(C)CCn1c(=O)c2ccc(NCCCN(C)CCCNc3ccc4c(=O)n(CCN(C)C)c(=O)n5c6ccc(O)cc6c(=O)c3c45)c3c(=O)c4cc(O)ccc4n(c1=O)c23,IC50,[1],810 nM
same,IC50,[2],2 nM
same,Growth,[3],42%
same,Growth,[4],-60%
same,IC50,[5],< 0.001 nM
same,Growth,[6],-77%
same,Growth,[7],-23%
same,Growth,[8],32%
same,IC50,[9],0.01 nM
same,Growth,[10],-37%
same,IC50,[11],98 nM
same,Binding site preference,[12],1.7
same,IC50,[13],< 0.001 nM
same,Growth,[14],34%
same,Growth,[15],-4%
same,Growth,[16],1%
same,Growth,[17],-42%
same,Growth,[18],-32%
same,Growth,[19],-60%
same,Growth,[20],-1%
same,Growth,[21],-36%
same,Growth,[22],20%
same,Growth,[23],36%
same,IC50,[24],< 0.1 nM
same,Growth,[25],11%
same,IC50,[26],< 0.001 nM
same,IC50,[27],< 0.001 nM
same,IC50,[28],59 nM
same,Growth,[29],-37%
same,Growth,[30],-4%
same,Growth,[31],36%
same,Growth,[32],-50%
same,IC50,[33],3.9 nM
same,Growth,[34],10%
same,Growth,[35],-17%
same,Resistance index,[36],8.3
same,Growth,[37],-6%
same,Growth,[38],16%
same,IC50,[39],0.06 nM
same,Growth,[40],-8%
same,IC50,[41],< 0.001 nM
same,Growth,[42],-52%
